Experimental data as given in PubChem BioAssay AID624302 (The Scripps Research Institute Molecular Screening Center, 2012).
The source made the active and inactive calls.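 Rule for the calls: active = relative luminescence ratio of 1.25 or more at any tested dose; inactive = ratio below 1.25 at every dose.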

Molecular target: Nuclear receptor subfamily 0 group B member 1 (Homo sapiens) (UniProt P51843)
Experiment: DAX1 (NR0B1) inhibitors, reporter derepression, dose response, cell-based, luminescence, HEK293, powder samples, assay provider (AID 624302)
Conditions: HEK293 GAL4-DAX1 repression, luciferase reporter luminescence; at 100 µM; active compounds read high
In short: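 Test system: HEK293 with GAL4-DAX1 fusion and Gal4-tk-luc reporter; Measured by: luciferase luminescence; Controls: DMSO wells.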

Chain of Nuclear receptor subfamily 0 group B member 1 (Homo sapiens) (P51843 207-470 limits assumed): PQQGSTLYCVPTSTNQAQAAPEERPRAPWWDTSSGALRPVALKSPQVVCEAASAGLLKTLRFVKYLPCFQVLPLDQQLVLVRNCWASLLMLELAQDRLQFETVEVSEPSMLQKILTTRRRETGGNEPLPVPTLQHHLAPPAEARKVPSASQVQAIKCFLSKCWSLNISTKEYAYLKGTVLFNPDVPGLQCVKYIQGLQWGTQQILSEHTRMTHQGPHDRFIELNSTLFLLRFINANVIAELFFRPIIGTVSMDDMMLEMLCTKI

Row | SMILES | relative luminescence ratio
1 | CSc1ccccc1C(=O)Nc1ccc2c(c1)OCO2 | 0.41 (inactive)
2 | COc1ccc(OC)c(C(C)NC(=O)c2ccc(C)cc2)c1 (centres undefined) | 0.38 (inactive)
3 | COc1cccc(C(=O)Nc2ccc3c(c2)OCCO3)c1 | 0.02 (inactive)
4 | COc1ccc(OC)c(C(C)NC(=O)c2ccc3c(c2)OCCO3)c1 (centres undefined) | 0.31 (inactive)
5 | O=C(Nc1ccc2c(c1)OCO2)c1ccc2ccccc2c1 | 0.02 (inactive)
6 | COc1cccc(C(=O)NC(C)c2cc(OC)ccc2OC)c1 (centres undefined) | 0.3 (inactive)
7 | O=C(Nc1ccc2c(c1)OCO2)c1ccc(C2SCC(=O)N2Cc2ccccc2)cc1 (centres undefined) | 0.01 (inactive)
8 | COc1ccc(OC)c(C(C)NC(=O)c2ccccc2Cl)c1 (centres undefined) | 0.39 (inactive)
9 | O=C(Nc1ccc2c(c1)OCO2)c1cccs1 | 0.38 (inactive)
10 | COc1ccc(OC)c(C(C)NC(=O)c2ccccc2)c1 (centres undefined) | 0.46 (inactive)
11 | COc1ccc(OC)c(C(C)NC(=O)c2cccc(C)c2)c1 (centres undefined) | 0.23 (inactive)
12 | O=C(Nc1ccc2c(c1)OCCO2)c1ccc2ccccc2c1 | 0.02 (inactive)
13 | COc1ccc(OC)c(C(C)NC(=O)c2ccc(Cl)cc2)c1 (centres undefined) | 0.3 (inactive)
14 | Cn1c(=O)n(C)c2cc(C(=O)Nc3ccc4c(c3)OCO4)ccc21 | 1.77
15 | COc1ccc(OC)c(C(C)NC(=O)c2ccc(C(C)(C)C)cc2)c1 (centres undefined) | 0.1 (inactive)
16 | Cn1c(=O)n(C)c2cc(C(=O)Nc3ccc4c(c3)OCCO4)ccc21 | 2.25
17 | O=C(Nc1ccc2c(c1)OCO2)c1ccc(C2SCC(=O)N2Cc2ccco2)cc1 (centres undefined) | 0.01 (inactive)
18 | COc1ccc(OC)c(C(C)NC(=O)c2c(F)cccc2Cl)c1 (centres undefined) | 0.51 (inactive)
19 | COc1cccc(C(=O)Nc2ccc3c(c2)OCO3)c1 | 0.16 (inactive)
20 | Cc1cc(C(=O)Nc2ccc3c(c2)OCO3)cs1 | 0.26 (inactive)
21 | O=C(Cc1cccs1)Nc1ccc2c(c1)OCO2 | 0.62 (inactive)
22 | COc1ccc(OC)c(C(C)NC(=O)c2ccccc2C)c1 (centres undefined) | 0.42 (inactive)
23 | CSc1ccccc1C(=O)Nc1ccc2c(c1)OCCO2 | 0.51 (inactive)
24 | COc1ccc(OC)c(C(C)NC(=O)c2cccc3ccccc23)c1 (centres undefined) | 0.01 (inactive)
25 | CN(C)c1cccc(C(=O)Nc2ccc3c(c2)OCCO3)c1 | 0.05 (inactive)
26 | COc1ccc(OC)c(C(C)NC(=O)c2cccc(F)c2)c1 (centres undefined) | 0.63 (inactive)
27 | Cc1occc1C(=O)Nc1ccc2c(c1)OCO2 | 0.21 (inactive)
28 | COc1ccc(OC)c(C(C)NC(=O)c2ccc(F)cc2)c1 (centres undefined) | 0.33 (inactive)
29 | COc1ccc(OC)c(C(C)NC(=O)c2ccccc2F)c1 (centres undefined) | 0.39 (inactive)
